Sampled rows, rich in hits. Any-hit rate of the full collection: about 3.5%.
RGS4 inh: RGS4 inhibitors, primary screen, cell-based, HEK293 M3R inducible RGS4, calcium flux; 310,000 compounds, 0.45% hits; Regulator of G-protein signaling 4 (Homo sapiens), P49798; Fluo-4 calcium flux; stronger effect = higher value; triggered by carbachol at its EC20; B-score at 10 µM;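 active = B-score, a plate-corrected calcium signal, over three deviations above library mean, with baseline fluorescence within five deviations of library mean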;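 also: RGS4 expression induced by doxycycline in cells with stable M3 receptor; B-score is computed from the integrated fluorescence ratio over baseline after carbachol; higher B-score means a larger calcium signal and so more RGS4 inhibition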
Target sequence (P49798 whole entry, looked up): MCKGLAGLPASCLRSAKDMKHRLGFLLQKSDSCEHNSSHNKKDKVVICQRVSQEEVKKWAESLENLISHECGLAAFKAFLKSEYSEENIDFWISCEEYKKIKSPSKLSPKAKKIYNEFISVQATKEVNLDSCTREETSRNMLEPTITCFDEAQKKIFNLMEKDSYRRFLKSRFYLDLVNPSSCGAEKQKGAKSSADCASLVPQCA
MrgX1 antagonist: antagonists of human MrgX1 receptor, primary screen, HEK293 cells, Fluo-4 calcium flux. AID 588676, 2011. BAM8-22 antagonism; stronger effect = lower value. Mas-related G-protein coupled receptor member X1 (Homo sapiens), Q96LB2. B-score at 10 µM. 310,000 compounds, 1.3% hits;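 active = calcium-response B-score plate-corrected more than 3 library SD below zero, starting fluorescence within 5 deviations, no agonist response on first addition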;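 also: peak minus trough fluorescence over baseline after final BAM8-22 challenge near maximal dose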
Target sequence (Q96LB2 whole entry, looked up): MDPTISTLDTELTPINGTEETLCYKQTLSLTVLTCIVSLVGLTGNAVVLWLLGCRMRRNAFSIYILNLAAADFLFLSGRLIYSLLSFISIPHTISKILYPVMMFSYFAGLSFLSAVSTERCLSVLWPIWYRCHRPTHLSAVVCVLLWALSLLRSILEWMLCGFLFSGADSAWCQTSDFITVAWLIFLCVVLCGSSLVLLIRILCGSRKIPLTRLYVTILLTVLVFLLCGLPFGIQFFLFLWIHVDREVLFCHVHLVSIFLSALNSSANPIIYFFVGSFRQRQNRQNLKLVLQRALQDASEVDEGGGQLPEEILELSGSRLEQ
MrgX1 allo act: positive allosteric modulators of MrgX1, primary screen, HEK293 cells, Fluo-4 calcium flux | FDSS; stronger effect = higher value | 310,000 compounds, 0.63% hits | AID 588675, 2011 | B-score at 10 µM | Mas-related G-protein coupled receptor member X1 (Homo sapiens), Q96LB2;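 active = plate-corrected calcium response at least 3 library SD above typical, normal starting fluorescence, not activating the receptor alone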;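 also: compound read alongside a low EC10 to EC30 dose of BAM8-22 agonist; peak minus trough fluorescence over baseline measured at the second addition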
MrgX1 agonist: agonists of human MrgX1 receptor, primary screen, HEK293 cells, Fluo-4 calcium flux | B-score at 10 µM | Fluo-4 calcium fluorescence, agonist mode; stronger effect = higher value | 310,000 compounds, 0.44% hits | AID 588627, 2011;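 active = calcium response B-score plate-corrected fluorescence ratio at least 3 library SD, with starting fluorescence B-score inside 5 SD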
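Test system: HEK293 cells stably expressing human MrgX1 receptor; amount: 15,000 cells per well; doses: compound delivered in addition one of three; times: overnight plating before 1 h dye loading; detection: Fluo-4 NW calcium-flux fluorescence, kinetic read; read-out basis: B-scored fluorescence response ratio; controls: positive and negative controls per plate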
RGS4 act: RGS4 potentiators or activators, primary screen, cell-based, HEK293 M3R inducible RGS4, calcium flux | AID 463111, 2010 | 310,000 compounds, 0.92% hits | carbachol calcium flux Fluo4; stronger effect = lower value | B-score at 10 µM;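 active = B-score of the integrated calcium signal more than 4 SD below the library mean, with starting fluorescence not abnormally high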;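 also: negative B-score means reduced calcium response which marks RGS4 activation or potentiation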
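Material: Inducible-RGS4 HEK293 cells carrying M3 receptor; also added: carbachol at ECmax as muscarinic agonist stimulus; incubation: compound preincubation 20 min at room temperature before agonist; signal: Fluo4-AM (2 µM) calcium-flux fluorescence, kinetic read; measure: integrated calcium ratio converted to B score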
MrgX1 antag conf: MrgX1 receptor antagonists, duplicate retest, confirmation, HEK293 cells, Fluo-4 calcium flux; shares compounds with MrgX1 antagonist; remaining BAM8-22 calcium response % of control (stronger effect = lower value), % at 10 µM; AID 602420, 2012; 2,300 compounds, 19% hits; BAM8-22 calcium flux; stronger effect = lower value;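 active = remaining agonist calcium response no higher than 100% minus 3 SD of agonist-only control wells, with starting fluorescence near control levels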;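 also: agonist BAM8-22 given at a near maximal EC90 to ECmax level; peak minus minimum fluorescence divided by baseline after agonist addition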
HEK293 Ca flux: nonspecific calcium signal in parental HEK293, confirmation, counter-screen for MrgX1 antagonist project, parental HEK293 cells, Fluo-4 calcium flux; shares compounds with MrgX1 antagonist; Fluo-4 calcium fluorescence, FDSS; fluorescence ratio F(max-min)/F0 at 10 µM; 4,000 compounds, 2% hits; AID 624111, 2012;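 active = duplicate-averaged calcium fluorescence ratio at least three times the standard deviation of buffer wells, a nonspecific response in parental cells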
HEK293 Ca counter: calcium response in parental HEK293 cells, primary screen, counter-screen for MrgX1 allosteric activator project, cell-based, Fluo-4 calcium flux, duplicate; shares compounds with MrgX1 antagonist; fluorescence ratio F(max-min)/F0 at 10 µM; Fluo-4 fluorescence ratio; stronger effect = higher value; 4,000 compounds, 0.4% hits; AID 624114, 2012;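 active = calcium fluorescence ratio, averaged over duplicates, at least 3 SD of the buffer-well ratio, meaning a nonspecific response in receptor-free cells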;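 also: untransfected parental HEK293 lacking MrgX1 used as counterscreen for MrgX1 allosteric activators; fluorescence change taken during the second addition on a kinetic imager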
HEK293 Ca cntr2: calcium response in parental HEK293 cells, primary screen, counter-screen for MrgX1 agonist project, cell-based, Fluo-4 calcium flux, duplicate, agonist mode | shares compounds with MrgX1 antagonist | Fluo-4 calcium fluorescence (FDSS); stronger effect = higher value | fluorescence ratio F(max-min)/F0 at 10 µM | 4,000 compounds, 8.7% hits | AID 624115, 2012;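 active = calcium fluorescence ratio at least three times the spread of buffer wells, meaning a non-specific response in parental cells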
Starred values were filed as active, the others as inactive.

How did CCCCN(C(=O)CSc1nnnn1C)c1c(N)n(Cc2ccccc2)c(=O)[nH]c1=O do in these assays?
RGS4 inh: inactive; MrgX1 antagonist: inactive; MrgX1 allo act: inactive; MrgX1 agonist: inactive; RGS4 act: inactive

Results for CCc1ccc(C(=O)COC(=O)c2ccc(Cl)nc2)cc1 ?
RGS4 inh: inactive; MrgX1 antagonist: inactive; MrgX1 allo act: inactive; MrgX1 agonist: inactive; RGS4 act: inactive

Results for COCCCNC(=S)N1CCN(c2nc(C)nc3sc4c(c23)CCCC4)CC1 ?
RGS4 inh: inactive; MrgX1 antagonist: -6.6*; MrgX1 allo act: inactive; MrgX1 agonist: inactive; RGS4 act: inactive; MrgX1 antag conf: inactive; HEK293 Ca flux: inactive; HEK293 Ca counter: inactive; HEK293 Ca cntr2: inactive

How did COc1ccc(NS(=O)(=O)c2ccc(C(=O)N3CCN(Cc4ccccc4)CC3)cc2)cc1 do in these assays?
RGS4 inh: inactive; MrgX1 antagonist: -5.9*; MrgX1 allo act: inactive; MrgX1 agonist: inactive; RGS4 act: inactive; MrgX1 antag conf: inactive; HEK293 Ca flux: inactive; HEK293 Ca counter: inactive; HEK293 Ca cntr2: inactive

Results for OCCNc1ncnc2c1c(-c1ccccc1)c(-c1ccccc1)n2Cc1ccco1 ?
RGS4 inh: inactive; MrgX1 antagonist: inactive; MrgX1 allo act: inactive; MrgX1 agonist: inactive; RGS4 act: inactive

What do the screens show for `O=C(c1ccco1)N1CCN(C(=O)c2cc(-c3ccncc3)nc3ccc(Br)cc23)CC1`?
RGS4 inh: inactive; MrgX1 antagonist: inactive; MrgX1 allo act: inactive; MrgX1 agonist: inactive; RGS4 act: inactive

Results for CC(c1ccccc1C(O)(c1ccccc1)c1ccccc1)N(C)C (configuration not stated) ?
RGS4 inh: inactive; MrgX1 antagonist: -5.4*; MrgX1 allo act: inactive; MrgX1 agonist: inactive; RGS4 act: inactive; MrgX1 antag conf: inactive; HEK293 Ca flux: inactive; HEK293 Ca counter: inactive; HEK293 Ca cntr2: inactive

Results for CCc1nnc(NC(=O)CSc2nc3cccnc3n2Cc2ccccc2)s1 ?
RGS4 inh: inactive; MrgX1 antagonist: -5.9*; MrgX1 allo act: inactive; MrgX1 agonist: inactive; RGS4 act: inactive; MrgX1 antag conf: inactive; HEK293 Ca flux: inactive; HEK293 Ca counter: inactive; HEK293 Ca cntr2: inactive

What do the screens show for `COCCNC(=O)c1cc2oc3ccccc3c2n1C`?
RGS4 inh: inactive; MrgX1 antagonist: -5*; MrgX1 allo act: inactive; MrgX1 agonist: inactive; RGS4 act: inactive; MrgX1 antag conf: inactive; HEK293 Ca flux: inactive; HEK293 Ca counter: inactive; HEK293 Ca cntr2: inactive

How did CC(=O)NC1C(=O)N(CCN2CCOCC2)c2ccc(F)cc21 (configuration not stated) do in these assays?
RGS4 inh: inactive; MrgX1 antagonist: -5.4*; MrgX1 allo act: inactive; MrgX1 agonist: inactive; RGS4 act: inactive; MrgX1 antag conf: 61%*; HEK293 Ca flux: inactive; HEK293 Ca counter: inactive; HEK293 Ca cntr2: inactive

How did NC(CC(=O)O)c1cccc(OCc2ccccc2)c1 (configuration not stated) do in these assays?
MrgX1 antagonist: -5.4*; MrgX1 allo act: inactive; MrgX1 agonist: inactive; MrgX1 antag conf: 75%*; HEK293 Ca flux: inactive; HEK293 Ca counter: inactive; HEK293 Ca cntr2: inactive

What do the screens show for `CC1CC(=O)C2=C(C1)Nc1ncnn1C2c1ccccc1` (configuration not stated)?
RGS4 inh: inactive; MrgX1 antagonist: inactive; MrgX1 allo act: inactive; MrgX1 agonist: inactive; RGS4 act: inactive

Results for CCCCOCCCn1cnc2c([nH]c3cc(OC)ccc32)c1=O ?
RGS4 inh: inactive; MrgX1 antagonist: inactive; MrgX1 allo act: inactive; MrgX1 agonist: inactive; RGS4 act: inactive

How did COc1ccc(NC(=O)N2CCCC2C(=O)NCc2ccc(F)cc2)cc1 (configuration not stated) do in these assays?
RGS4 inh: inactive; MrgX1 antagonist: -13*; MrgX1 allo act: inactive; MrgX1 agonist: inactive; RGS4 act: inactive; MrgX1 antag conf: inactive; HEK293 Ca flux: inactive; HEK293 Ca counter: inactive; HEK293 Ca cntr2: inactive

What do the screens show for `CCc1cc(=O)oc2cc(OC(C)=O)cc(OC(C)=O)c12`?
RGS4 inh: inactive; MrgX1 antagonist: -8.3*; MrgX1 allo act: inactive; MrgX1 agonist: inactive; RGS4 act: inactive; MrgX1 antag conf: inactive; HEK293 Ca flux: inactive; HEK293 Ca counter: inactive; HEK293 Ca cntr2: inactive

How did NC(=O)c1ccccc1NC(=O)CCN1C(=O)c2ccccc2C1=O do in these assays?
RGS4 inh: inactive; MrgX1 antagonist: -6.9*; MrgX1 allo act: inactive; MrgX1 agonist: inactive; RGS4 act: inactive; MrgX1 antag conf: 85%*; HEK293 Ca flux: inactive; HEK293 Ca counter: inactive; HEK293 Ca cntr2: inactive

Results for Cc1sc(NC(=O)c2ccccc2)c(C(c2ccccn2)N2CCN(CCO)CC2)c1C (configuration not stated) ?
RGS4 inh: inactive; MrgX1 antagonist: -4.5*; MrgX1 allo act: inactive; MrgX1 agonist: inactive; RGS4 act: inactive; MrgX1 antag conf: inactive; HEK293 Ca flux: inactive; HEK293 Ca counter: inactive; HEK293 Ca cntr2: inactive

How did Cc1ccc(CNC(=S)NC2CCCCC2)cc1 do in these assays?
RGS4 inh: inactive; MrgX1 antagonist: inactive; MrgX1 allo act: inactive; MrgX1 agonist: inactive; RGS4 act: inactive

Results for CCOC(=O)c1ccccc1NC(=O)N[C@@H](C)C(=O)OC ?
RGS4 inh: inactive; MrgX1 antagonist: -4.6*; MrgX1 allo act: inactive; MrgX1 agonist: inactive; RGS4 act: inactive; MrgX1 antag conf: inactive; HEK293 Ca flux: inactive; HEK293 Ca counter: inactive; HEK293 Ca cntr2: inactive

How did COc1cc(/C=C/C(=O)O)cc(S(=O)(=O)Nc2ccccc2Cl)c1OC do in these assays?
RGS4 inh: inactive; MrgX1 antagonist: inactive; MrgX1 allo act: inactive; MrgX1 agonist: inactive; RGS4 act: inactive
